Measured values taken from ChEMBL document CHEMBL2331346, “Isolation and characterization of unusual hydrazides from Streptomyces sp. impact of the cultivation support and extraction procedure” (J Nat Prod, 2013).
The source made the active and inactive calls. No cut-off for these calls is given here.

Legend:
HCT-116 = assay: Cytotoxicity against human HCT116 cells assessed as inhibition of cell proliferation after 72 hrs by […]; type: functional, cell-based; conditions: for IC50: HCT-116, 72 h
Method in brief: (§1)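 Cells were grown in D-MEM with 10% fetal calf serum plus penicillin, streptomycin and fungizone, then plated in 96-well plates. After 24 h growth they were treated from 100 μM to 10 nM, with compounds in DMSO (final DMSO 1% to 3%). MTS reagent was added at 72 h and absorbance read at 490 nm versus untreated cells. IC50 came from separate duplicate experiments.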

BL-21 = assay: (§2) Inhibition of His-tagged Escherichia coli DnaG primase expressed in Escherichia coli BL-21 cells assessed as inhibition of RNA synthesis complementary to ssDNA using rNTPs measured after 5 mins by microplate spectrofluorometer analysis
[1] = as §2
Bacillus subtilis = assay: Antibacterial activity against Bacillus subtilis ATCC 6633 by disk inhibition zone method; type: functional, organism-based
Method in brief: (§3)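 Disk inhibition zone method against the three strains. Reference antibiotics were gentamicin at 10 μg and chloramphenicol at 30 μg. Inhibition zones were compared with these disks.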

Escherichia coli = assay: Antibacterial activity against Escherichia coli ATCC 25922 by disk inhibition zone method; type: functional, organism-based; method in brief: as §3
Micrococcus luteus = assay: Antibacterial activity against Micrococcus luteus ATCC 10240 by disk inhibition zone method; type: functional, organism-based; method in brief: as §3
KB = assay: Cytotoxicity against human KB cells assessed as inhibition of cell proliferation after 72 hrs by […] assay; type: functional, cell-based; method in brief: as §1
MCF7 = assay: Cytotoxicity against human MCF7 cells assessed as inhibition of cell proliferation after 72 hrs by […]; type: functional, cell-based; method in brief: as §1
HT-29 = assay: Cytotoxicity against human HT-29 cells assessed as inhibition of cell proliferation after 72 hrs by […]; type: functional, cell-based; method in brief: as §1
MDA-MB-231 = assay: Cytotoxicity against human MDA231 cells assessed as inhibition of cell proliferation after 72 hrs by […]; type: functional, cell-based; method in brief: as §1

Compound | IC50 (HCT-116) | inhibition (BL-21) | IC50 [1] | Activity (Bacillus subtilis) | Activity (Escherichia coli) | Activity (Micrococcus luteus) | IC50 (KB) | inhibition (MCF7) | inhibition (HCT-116) | inhibition (HT-29) | inhibition (KB) | inhibition (MDA-MB-231)
CCCC/C=C\N(NC(C)=O)C(=O)C(CO)/N=[N+](\[O-])CCCCCC (configuration not stated) [GERALCIN C] | 800 nM | Dose-dependent effect | 700000 nM | inactive | inactive | inactive | 800 nM |  |  |  |  | 
CC(=O)O[C@@]12CO[C@@H]1C[C@H](O)[C@@]1(C)C(=O)[C@H](O)C3=C(C)[C@@H](OC(=O)[C@H](O)[C@@H](NC(=O)OC(C)(C)C)c4ccccc4)C[C@@](O)([C@@H](OC(=O)c4ccccc4)[C@H]21)C3(C)C [DOCETAXEL] | 50 nM |  |  |  |  |  | 0.25 nM |  |  |  |  | 
CCCC[C@H]1ON(C(=O)CCC2=CCOC2=O)N=C(C)O[C@H]1O (mixture of isomers) |  | inactive |  | inactive | inactive | inactive |  | inactive | inactive | inactive | inactive | inactive
CCCC/C=C/N(NC(C)=O)C(=O)CO |  | inactive |  | inactive | inactive | inactive |  | inactive | inactive | inactive | inactive | inactive
